Data as given in the EternaBench riboswitch data.

Test system: MS2 coat protein
Test: apparent Kd, MS2 coat protein; higher = weaker binding; RNA-MaP array; FMN 200 µM where present
How it was run: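 Green signal from SNAP-549-labelled MS2 coat protein was normalised to red-channel RNA signal and to the median Fmax of control clusters. The protein was titrated from 0.7 or 1.5 nM, doubling to 3 µM, without and then with constant ligand, over designs transcribed by stalled E. coli RNA polymerase on Illumina sequencing-chip clusters, in 100 mM Tris-HCl pH 7.5, 80 mM KCl, 4 mM MgCl2, BSA, DTT, yeast tRNA and Tween-20. The apparent Kd is the median of filtered per-cluster binding-curve fits.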

[1] = designed as: ON switch for flavin mononucleotide, no ligand
[2] = ligand present: flavin mononucleotide, designed as: ON switch for flavin mononucleotide
[3] = designed as: OFF switch for flavin mononucleotide, no ligand
[4] = ligand present: flavin mononucleotide, designed as: OFF switch for flavin mononucleotide

| Sequence | apparent Kd [1] | apparent Kd [2] | apparent Kd [3] | apparent Kd [4] |
| --- | --- | --- | --- | --- |
| AAGAAACAUGAGGAUCACCCAUGUAGAAAUAUGGGAGGAUAUACGAAGACGAAAGUCAAAGUAGAAGGCCUAAAAG | 94.6 nM | 27.7 nM | – | – |
| AAGAAACAUGAGGAUCACCCAUGUGAGGAUAUACGAUGCUAAGCGUAAGCUUAGUAUCGUAGAAGGCACAAAGG | – | – | 131 nM | 311 nM |
| AAGAAACAUGAGGAUCACCCAUGUGAGGAUAUGAUGCGAAUUAUGUAUGUAGUAAGCAUCAGAAGGCACAAAGG | – | – | 127 nM | 203 nM |
| AAGAAGCUCACAGGAUAUCAGUAUAUGCGAUCUAGCGUAUUAAUGAACUGCUGAGAAGGGUGAGACAUGAGGAUCACCCAUGUA | 23.3 nM | 62.2 nM | – | – |
| AAGAAGUCAGGAUAUCCAGCUCGUCACUUGCGUGAUGAGUUGGAGAAGGGACAUGAGGAUCACCCAUGUAAAGA | – | – | 56.1 nM | 49.3 nM |
| AAGAAGUCAGGAUAUGCUGCUCGUCACUUGCGUGAUGAGUAGCAGAAGGGACAUGAGGAUCACCCAUGUAAAGC | – | – | 44 nM | 52.4 nM |
| AAGAAGUGAGGAUAUACAUGAGGAUCACCCAUGUUAAGAAGAAUUUUAGAGAAAGAAGGUAGAAGGCACAAGAA | – | – | 49.5 nM | 47.1 nM |
| AAGAAGUGAGGAUAUGCUGACAAUAUGAAGACUUGAGGUAUGCAGAAGGCACAUGAGGAUCACCCAUGUAAGAA | – | – | 30 nM | 29.7 nM |
| AAGAAGUGAGGAUAUGCUGCUCGUCACUUGCGUGAUGAGUAGCAGAAGGCACAUGAGGAUCACCCAUGUGAAAA | – | – | 26 nM | 43.3 nM |
| AAGACGUGGGAAGGAUAUCUGGAAUAUCGGUCGAGAGAAGGUCCCUCGACAUGAGGAUCACCCAUGUAACACGGUCUACCGUGG | 472 nM | 280 nM | – | – |
| AAGAGCGAUUCUCCCUUCCUACAUGAGGAUCACCCAUGUACGAGAAGGCGCCGUUUAUACAACGGUGAGGAUAUCGUGCGUUAC | – | – | 4.49 nM | 4.7 nM |
| AAGCAAGCAGGGAUGCUUCGUAGGGAGGAUAUCUGACUGGGCGGACAUGAGGAUCACCCAUGUACAGAGAAGGCCCAAAACAAC | – | – | 376 nM | 61.6 nM |
| AAGCACUGAUAAUAAUGUAGAAAUACAUGAGGAUCACCCAUGUAGGAUAUCGUCAGGAAUACUGACGAGAAGGACAUACAGUGC | – | – | 16.2 nM | 24.7 nM |
| AAGCAGGGAGGAUAUACAUGGACACACAUUGGUGUAGAACUACAUGAGGAUCACCCAUGUAGAAGGCCCAAAUA | – | – | 52.9 nM | 71.5 nM |
| AAGCUGACAAUAAAUAACUCAAAUACAUGAGGAUCACCCAUGUAGGAUAUGCAGUGGAAUACACUGCAGAAGGACAUAGUCAGC | – | – | 13.6 nM | 21.9 nM |
| AAGGAUCGCACAGGAUAUCAUACAUGAGGAUCACCCAUGUCAGAAAACAAAUGAGAAGGGUGCGCAUUAAUUGCUUGUGAAGAA | 17.9 nM | 4.65 nM | – | – |
| AAGGGCGUGAUAACGCUCAUUAAAACAUGAGGAUCACCCAUGUAGGAUAUCCUACCGAAAUGGUAGGAGAAGGACAAGCAAUGA | – | – | 21.9 nM | 20.8 nM |
| AAGGUACGAGGAUAUACAUAGAUACAGAUACAUGUGGAUGUACAUGAGGAUCACCCAUGUAGAAGGCGUAUAUA | – | – | 300 nM | 318 nM |
| AAGUAGUGUGUGAGGAUAUUGGUGGAAUGACAUAUUAAGAAGGCACAUGAGGAUCACCCAUGUGGGAUGUCACG | – | – | 12.6 nM | 12.6 nM |
| AAGUCGACGGUGAGGAUAUAGGUCGAACGACAGAUCUAGAAGGCACAUGAGGAUCACCCAUGUGGGUAACGUCG | – | – | 19.6 nM | 28.4 nM |
| AAGUUGGUAGGAUAUACGUGCAAUUGGUGUGUCCGGAAAAAACAUGAGGAUCACCCAUGUAGAAGGACCAAAAA | – | – | 49.3 nM | 57.5 nM |
| AAGUUUAACGAAGGAUAUGGUUACAUGAGGAUCACCCAUGUAUUUUUUGUGAUCUUGAAAUAGUUCCAGAAGGUCGUAUACAUA | – | – | 138 nM | 359 nM |
| AAGUUUUUACAAGGAUAUCAAUUGUUUCUAAAUUCAACAUGAGGAUCACCCAUGUAACAAUGGAGUGAGAAGGUGUGUUGGCAA | 86.8 nM | 141 nM | – | – |
| AAUAAACACACAGGAUAUAGCAUCGUCGUUAUGAACUUAAUGACGACGAUGCUAGAAGGGUGAACACAUGAGGAUCACCCAUGU | 211 nM | 35.6 nM | – | – |
| AAUAAACAUGAGGAUCACCCAUGUCAGGAUAUCCAUUUGUUUUUGUUGGUUUUUUUUUGGAGAAGGGACGCUUA | – | – | 87.3 nM | 63 nM |
| AAUAAACUCACAGGAUAUAGCAGAGAUCGCGUGAACUUACAGGCGACGAUGCUAGAAGGGUGACCACAUGAGGAUCACCCAUGU | 673 nM | 120 nM | – | – |
| AAUAAACUCACAGGAUAUAGCAGAGGUCGCCUGAACUUACAGGCGACGAUGCUAGAAGGGUGACCACAUGAGGAUCACCCAUGU | 825 nM | 136 nM | – | – |
| AAUAAACUCACAGGAUAUAGCAGAGGUCGCGUAAACUUACAGGCGACUAUGCUAGAAGGGUGACCACAUGAGGAUCACCCAUGU | 836 nM | 161 nM | – | – |

| Sequence | apparent Kd [1] | apparent Kd [2] | apparent Kd [3] | apparent Kd [4] |
| --- | --- | --- | --- | --- |
| AAUAAACUCACAGGAUAUAGCAUAAGUCGCGUGAACUUACAGGCGACUAUGCUAGAAGGGUGACCACAUGAGGAUCACCCAUGU | 805 nM | 158 nM | – | – |
| AAUAACAGAGGAUAUACUAUUUUAUGUAUUUAUUAUUUUAAACAUGAGGAUCACCCAUGUAGAAGGCUGAAUAA | – | – | 19.8 nM | 20.7 nM |
| AAUAACAGAGGAUAUACUAUUUUAUGUGUUUGUUAUUUUGAACAUGAGGAUCACCCAUGUAGAAGGCUGAUUGA | – | – | 47 nM | 44 nM |
| AAUAACAGAGGAUAUACUGUUUUAUGUGUUUAUUAUUUUGAACAUGAGGAUCACCCAUGUAGAAGGCUGAAUGA | – | – | 32.7 nM | 31.5 nM |
| AAUAUAAGAGCUGGAAAUAACUCAACAUGAGGAUCACCCAUGUAGGAUAUCAGCACGAUAAGUGCUGAGAAGGACAUCCAGCUC | – | – | 14.4 nM | 14.6 nM |
| AAUAUAAGAGCUGGUAAAUAACUCACAUGAGGAUCACCCAUGUAGGAUAUCAGCACGAUAAGUGCUGAGAAGGACAUCCAGCUC | – | – | 15.4 nM | 16.2 nM |
| AAUAUAGAAGGAUAUGCAGCCGUGAGCCAUAGAGGAGACGAACAUGAGGAUCACCCAUGUAGAAGGUCUCGAUU | – | – | 13.1 nM | 12.4 nM |
| AAUAUAGAGCUGGAAAUAAACUCAACAUGAGGAUCACCCAUGUAGGAUAUCAGCACGAUAAGUGCUGAGAAGGACAUCCAGCUC | – | – | 16.7 nM | 17.1 nM |
| AAUAUAGAGCUGGAAUAAAACACAACAUGAGGAUCACCCAUGUAGGAUAUCAGCACGAUAAGUGCUGAGAAGGACAUCCAGCUC | – | – | 14.7 nM | 14.2 nM |
| AAUAUGAGCUGGAAUAAAACCUUGACAUGAGGAUCACCCAUGUAGGAUAUCAGCACGAUAAGUGCUGAGAAGGACAACCAGCUC | – | – | 14.4 nM | 15.6 nM |
| AAUAUGUUGCAGAAGGUUAUAUUUAUUUAGUACCUCAUGACAUGAGGAUCACCCAUGUUAAUGUUGAAGGAUAUGCAAUAUAUU | – | – | 14.1 nM | 13.6 nM |
| AAUAUGUUGCAGAAGGUUAUUUUUAUAACGAUCCACUUGACAUGAGGAUCACCCAUGUAAUUGAUGAAGGAUAUGCAAUAUAUU | – | – | 6.69 nM | 6.69 nM |
| AAUCCACAUGAGGAUCACCCAUGUCAGGAUAUUGUUACUAGAGCGCACCUGUGUUCUACGAGAAGGGACUAAAC | – | – | 12 nM | 12.2 nM |
| AAUCCACAUGAGGAUCACCCAUGUGAGGAUAUGAUACUAUGUACUUCGGUACAUAGUAUCAGAAGGCACAGGUC | – | – | 23.6 nM | 51.6 nM |
| AAUGAGACCGCAGGAUAUCCACAUGAGGAUCACCCAUGUUCUCAGAUCAGAAGCACGAUCUGCGAGGAGAAGGGCGACCUCAUA | 563 nM | 37.6 nM | – | – |
| AAUGGGCACCAGAAGGACAUGAGGAUCACCCAUGUAGGAUAUGGGCGUUGAAGAUGUCUGAACGAGUUGCUGGAAGGAUAUGGG | 305 nM | 41 nM | – | – |
| AAUGGUGGAGGAUAUACAUGAGGAUCACCCAUGUAAAUCACACAUGUGGUCAACGCAUGUAGAAGGCCACUAAA | – | – | 62.5 nM | 104 nM |
| AAUGUGUCAGGAUAUUGUUAGUUUAGUUGUUUGUAUUAGUUCGAGAAGGGACAUGAGGAUCACCCAUGUUGUAA | – | – | 40.1 nM | 31.9 nM |
| AAUGUGUCAGGAUAUUGUUAGUUUAGUUGUUUGUAUUAGUUCGAGAAGGGACAUGAGGAUCACCCAUGUUGUUA | – | – | 36.4 nM | 29.1 nM |
| AAUGUGUGUCGAGGAUAUAUAACAUGACAACAAACACAUACAUGAGGAUCACCCAUGUCCCAUGUAUAGAAGGCGAUAUAUAUA | 310 nM | 1120 nM | – | – |
| AAUUAAUUAAUACAUGAGGAUCACCCAUGUAAUUAUUAGAUCUAGGAUAUCAGCUCGAAUAGAGCUGAGAAGGAGAUCACAUGU | 19.4 nM | 15 nM | – | – |
| AAUUACAUGUAGAAGGUACUUUCAUAAGUGUUGUAAGGAUAUACCAAUUUAUUAGUUUUAAAGAUACAUGAGGAUCACCCAUGU | 8.59 nM | 8.18 nM | – | – |
| AAUUAUUAUUGAGGAUAUCGUAUUGAAACAAUACGAGAAGGCGGGAUAAACAUGAGGAUCACCCAUGUGAGCCUGAUGCUUGUG | – | – | 18.1 nM | 16.5 nM |
| AAUUAUUGAUGAGGAUAUUGUGGUGAAACACGACAAGAAGGCAUUAUUCACAUGAGGAUCACCCAUGUGAGCCUGAUGCAUAUA | – | – | 14.5 nM | 13.9 nM |
| AAUUAUUGAUGAGGAUAUUGUGGUGAAACACGACGAGAAGGCAUAUGUCACAUGAGGAUCACCCAUGUGAGCCUUGUGCAUAUA | – | – | 19.9 nM | 18.9 nM |
| AAUUAUUUACAGAAGGAGUUAAAAGGAGUAUUACUAGGAUAUGUUCACAUGAGGAUCACCCAUGUCAUAUUGGGAUUUAUUUUU | – | – | 22.5 nM | 22.6 nM |
| AAUUAUUUGUAGAAGGAAGGAGAUUUUGUAUUCUUAGGAUAUACUAUUACAUGAGGAUCACCCAUGUUUGAAGGGUUGCUAUGU | – | – | 74.2 nM | 82.2 nM |
